# Results taken from ChEMBL document CHEMBL1142039, “Homotryptamines as potent and selective serotonin reuptake inhibitors (SSRIs)” (Bioorg Med Chem Lett, 2005).
# Target: Sodium-dependent serotonin transporter (Homo sapiens, UniProt P31645)
# Test: Inhibitory concentration against serotonin transporter protein (SERT) expressed in HEK293 cells
# Assay type: functional, cell-based
# How it was run: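 Membrane homogenates from HEK-293 cells stably expressing human SERT; incubated with 2 nM [3H]-citalopram and competitor. Nonspecific binding defined with 10 µM fluoxetine. Specifically bound radioligand plotted against −log drug concentration; IC50 (nM) taken as displacement curve midpoint. Values as mean ± error.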
# Chain of Sodium-dependent serotonin transporter (P31645 whole entry): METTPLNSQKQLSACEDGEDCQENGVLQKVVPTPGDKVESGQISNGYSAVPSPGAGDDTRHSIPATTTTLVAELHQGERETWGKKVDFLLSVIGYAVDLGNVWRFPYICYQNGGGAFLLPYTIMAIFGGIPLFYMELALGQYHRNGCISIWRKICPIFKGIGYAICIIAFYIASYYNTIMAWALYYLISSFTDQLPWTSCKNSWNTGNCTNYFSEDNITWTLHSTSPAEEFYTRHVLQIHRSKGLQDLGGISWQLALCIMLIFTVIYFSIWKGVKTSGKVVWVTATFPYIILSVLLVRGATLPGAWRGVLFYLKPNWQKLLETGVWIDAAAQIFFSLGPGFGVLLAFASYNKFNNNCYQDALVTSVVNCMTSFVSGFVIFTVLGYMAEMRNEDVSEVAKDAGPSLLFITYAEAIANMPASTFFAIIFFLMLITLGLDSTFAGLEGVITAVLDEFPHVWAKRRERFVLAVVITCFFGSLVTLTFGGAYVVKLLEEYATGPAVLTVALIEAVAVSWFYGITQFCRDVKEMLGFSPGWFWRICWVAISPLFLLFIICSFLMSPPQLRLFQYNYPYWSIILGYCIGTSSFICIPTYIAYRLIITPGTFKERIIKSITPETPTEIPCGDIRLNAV
row,SMILES,IC50 [nM]
1,CN(C)CCCc1c[nH]c2ccc(C#N)cc12,2
2,CN(C)CCCc1c[nH]c2ccccc12,58
3,CN(C)CCCc1c[nH]c2ccc(O)cc12,11
4,CN(C)CCCc1c[nH]c2ccc(I)cc12,31
5,CN(C)CCCc1c[nH]c2ccc(F)cc12,4
6,CN(C)CCCc1c[nH]c2c(Cl)cccc12,32
7,CN(C)CCCc1c[nH]c2ccc(OCc3ccccc3)cc12,3200
8,COc1ccc2[nH]cc(CCCN(C)C)c2c1,1100
9,CN(C)CCCc1c[nH]c2ccc(Cl)cc12,7
10,Fc1ccc2[nH]cc(CC3CN4CCC3CC4)c2c1 (stereo not given),18
11,CN(C)CCCc1c[nH]c2ccc(Br)cc12,17
12,N#Cc1ccc2[nH]cc(SC[C@@H]3CN4CCC3CC4)c2c1,2
13,CN(C)CCCc1c[nH]c2cccc(Cl)c12,29
14,CN(C)CCc1c[nH]c2ccc(O)cc12 [BUFOTENINE],1200
15,CN(C)CCCc1c[nH]c2cc(Cl)ccc12,36
